Screens deposited in PubChem BioAssay by Broad Institute.
CAL PDZ FP-1 – human CAL PDZ-peptide interaction inhibition. Q9HD26. purified CAL PDZ, TMR-peptide fluorescence polarization, 1 h. inhibition, % at 20 µM. hit rate 0.02% among 330,000;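 active = highest replicate inhibition of at least 40%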;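 note: plate controls were DMSO neutral control wells for no effect and unlabeled competitor peptide control wells for full effect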
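Test system: purified CerCALP PDZ construct; Compound dosing: one concentration, 20 µM compound; Also added: TMR-labelled reporter peptide T*-PRC34 bound in PDZ groove; Read-out: inhibition from polarization loss; Controls: unlabelled peptide and DMSO controls; Signal: FP readout, S and P plane fluorescence; Incubation: 1 h at RT.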
ALR H2O2 inh – blocks human ALR sulfhydryl oxidase activity | P55789 | purified ALR, DTT oxidation, H2O2 HRP-luminol luminescence | inhibition, % (no concentration beside the values) | hit rate 3.8% among 290,000 | AID 485317;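 active = mean replicate inhibition above about 79%, with every replicate also reaching it, limit read from the data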
Target sequence (P55789 whole entry, looked up): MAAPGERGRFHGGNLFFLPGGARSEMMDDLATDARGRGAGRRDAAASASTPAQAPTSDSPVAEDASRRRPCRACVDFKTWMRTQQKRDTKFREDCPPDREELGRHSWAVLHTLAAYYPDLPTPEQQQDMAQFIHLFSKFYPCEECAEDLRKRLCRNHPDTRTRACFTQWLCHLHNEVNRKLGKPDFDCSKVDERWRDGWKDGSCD
Rtt109 HAT inh – blocks Candida albicans Rtt109/Vps75 acetyltransferase activity | Q5AAJ8 | purified Rtt109/Vps75, ThioGlo CoA-SH fluorescence, 4 h | inhibition, % at 34.9 µM | hit rate 0.16% among 330,000 | AID 540336;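 active = inhibition of at least 50% in every replicate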
Target sequence (Q5AAJ8 whole entry, looked up): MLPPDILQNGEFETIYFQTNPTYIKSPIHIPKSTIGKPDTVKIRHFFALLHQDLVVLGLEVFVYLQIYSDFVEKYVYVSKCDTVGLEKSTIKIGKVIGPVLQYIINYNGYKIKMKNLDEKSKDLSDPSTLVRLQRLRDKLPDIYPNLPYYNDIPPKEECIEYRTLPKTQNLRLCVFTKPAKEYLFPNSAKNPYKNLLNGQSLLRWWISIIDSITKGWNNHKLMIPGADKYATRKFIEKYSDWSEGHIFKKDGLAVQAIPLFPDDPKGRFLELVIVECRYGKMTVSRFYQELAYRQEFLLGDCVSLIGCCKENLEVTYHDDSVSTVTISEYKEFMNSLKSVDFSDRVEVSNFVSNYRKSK
CAL PDZ FP-2 – blocks peptide binding to the human CAL PDZ domain; Q9HD26; purified CAL PDZ, TMR-peptide fluorescence polarization, 1 h; inhibition, % at 24.9 µM; hit rate 0.92% among 300,000; AID 602252;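 active = mean inhibition of at least 30% with at least half of replicates also reaching 30%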;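 note: 0% = DMSO neutral control and 100% = excess unlabeled competitor peptide PRC23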
DYRK1A inh – blocks rat Dyrk1A kinase activity; ADP-Glo luminescence, NFATc1 peptide; inhibition, % at 12.5 µM; hit rate 0.43% among 310,000; in the data active = inhibition above about 50%;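 note: plate controls were vehicle with enzyme for no effect and no enzyme for full effect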
* marks the source's active call; other numbers are inactive results; . = not tested or not shown. Shown are actives, neighbours in structure and some others; about 4.3% of the full set was active somewhere.

SMILES	CAL PDZ FP-1	ALR H2O2 inh	Rtt109 HAT inh	CAL PDZ FP-2	DYRK1A inh
Cc1c(Cl)c([N+](=O)[O-])nn1CC(=O)NCc1cccnc1	-1.5	-19.0	-1.9	-2.3	-4.7
Cc1ccccc1OCC(=O)N1N=C(c2cccnc2)CC1(O)C(F)(F)F (stereo not drawn)	0.0	12.6	4.2	2.4	0.9
Cc1cccc(C)c1NC(=O)CSc1ncnc2nc[nH]c12	-1.4	-2.2	1.6	-2.9	.
CCCn1c(SCC(=O)Nc2cc(Cl)ccc2Cl)n[nH]c1=O	-1.2	4.4	-3.6	52.0*	.
Cc1cc(N2CCOCC2)nc2ccc(NC(=S)NC(C)C)cc12	-0.4	92.7*	-3.0	-1.8	3.8
O=C(C=Cc1ccc2c(c1)OCO2)OCC=Cc1ccc2c(c1)OCO2	0.6	.	0.9	53.5*	.
O=[N+]([O-])c1cccnc1S(=O)(=O)c1ccccc1	0.2	5.8	-3.8	1.9	-1.2
Cc1cccc(N2CCN(C(=O)c3cc(C)oc3C)CC2C)c1 (stereo not drawn)	0.8	58.2	4.9	14.1	-6.0
Cc1ccc(S(C)(=O)=O)cc1C(=O)NC(C)C1CC2CCC1C2 (stereo not drawn)	-1.1	-3.5	7.1	-1.3	-5.3
Cc1oc(-c2ccc(Cl)cc2)nc1CS(=O)CC(=O)NC1CC1 (stereo not drawn)	0.1	98.7*	-26.8	6.2	-4.3
N#C/C(=C\c1ccc(-c2ccc(C(=O)O)cc2)o1)C(=O)NCC1CCCO1 (stereo not drawn)	-1.5	-2.2	-10.8	-2.6	28.2
CCOC(=O)N1CCN(C(=S)Nc2ccc3nc(N4CCN(CC)CC4)cc(C)c3c2)CC1	0.8	-0.7	22.4	.	0.5
CC(C)(C)c1cc(C(=O)NNc2cccc(Cl)c2)n(Cc2ccccc2)n1	-0.5	-4.0	-1.2	65.9*	2.3
OCCN=Cc1c(O)[nH]c2ccccc12	-0.7	99.1*	-1.7	3.5	12.6
CC(C)[C@H](NC(=O)c1ccccc1)C(=O)OCc1nnc(-c2ccccc2)o1	0.1	-20.1	2.3	-4.6	0.4
COc1ccc(C(CC(=O)NC(C)c2ccc(-c3ccccc3)cc2)NC(C)=O)cc1 (stereo not drawn)	-2.6	-0.1	-3.7	-3.0	-1.9
Cc1ccc(-c2noc(CCC(=O)NCc3ccc4c(c3)OCO4)n2)cc1	0.8	.	0.6	-1.0	-6.5
CCN(CC)S(=O)(=O)c1ccc(O)c(NS(=O)(=O)c2ccccc2F)c1	0.2	50.3	1.7	-1.9	-5.1
Cc1csc(NC(=O)CSc2ncc(-c3ccccc3)[nH]2)n1	-0.8	58.7	-1.1	0.8	14.2
CN(C)c1ccc(NC(=S)c2ccccn2)cc1	-0.6	97.6*	3.8	-1.9	2.5
Cc1cc(-c2nnc(SCC(=O)Nc3nc(-c4ccc(Cl)cc4)cs3)o2)no1	-2.1	99.0*	0.7	0.8	-4.6
O=C(c1ccc(COc2ccccc2Br)cc1)N1CCCCCC1	-2.4	2.3	9.3	-6.1	1.1
CN(C(=O)c1ccccc1F)C(c1ccccc1)c1ccccc1	-0.4	.	6.6	41.7*	7.0
COC(=O)c1sc(N2C(=O)C(=O)/C(=C(/O)c3ccccc3)C2c2ccco2)nc1C (stereo not drawn)	-6.9	90.5*	.	-4.2	-6.5
CCC(=O)N1CCN=C1SCc1cccc(C(F)(F)F)c1	-2.1	98.6*	12.9	-4.3	-6.7
SMILES	CAL PDZ FP-1	ALR H2O2 inh	Rtt109 HAT inh	CAL PDZ FP-2	DYRK1A inh
CCCCN(C)Cc1cc(=O)oc2cc3c(cc12)CCCC3	-1.4	-1.3	-5.6	.	4.2
CCc1nc(N[C@@H](Cc2c[nH]c3ccccc23)C(=O)O)c2oc3ccccc3c2n1	-1.8	88.7*	16.7	-3.8	11.4
COc1cccc(-c2nc(CS(=O)CC(=O)NCCc3ccccc3)c(C)o2)c1 (stereo not drawn)	-0.7	98.7*	4.8	-5.3	-3.7
N#CC1(NC(=O)COC(=O)c2cc(=O)[nH]c3ccccc23)CCCCC1	-1.7	.	-1.4	32.3*	.
COc1ccccc1CCNS(=O)(=O)c1cn(C)c(=O)n(C)c1=O	-1.3	5.4	-3.7	-0.1	-0.2
Cc1ccc(NC(=O)c2cc(N3C(=O)C=CC3=O)ccc2N2CCOCC2)cc1Cl	0.3	21.8	1.3	-6.9	-2.4
COc1ccc(CNC(=S)N/N=C/c2ccc(OC)c(OC)c2)cc1	-0.8	6.3	6.8	-3.2	6.0
N#C/C(=C/c1cn[nH]c1-c1ccc(Br)cc1)C(=O)O	-1.5	72.3	0.5	32.9*	.
CCOc1ccc(NC(=O)C(C)Sc2nccn2C)cc1 (stereo not drawn)	-1.3	36.9	5.1	0.5	2.3
Brc1cccc(CNc2nc3ccccc3n2CCN2CCOCC2)c1	-2.6	43.6	6.4	-3.2	-1.1
Cc1nc(N=Nc2ccc(O)cc2)n[nH]1	-1.8	94.1*	4.7	-6.7	9.5
Cc1ccc(CNc2ccc3c(c2)ncn3C(C)C)cc1	-1.8	93.1*	9.9	-1.6	-1.6
CC1CC(=O)N(CC(=O)NCc2ccc(F)cc2)c2ccccc2S1(=O)=O (stereo not drawn)	-0.6	-1.9	-5.2	.	2.5
CCOc1ccc(S(=O)(=O)Nc2nc3ccccc3nc2N2CCN(C)CC2)cc1	-0.1	6.0	16.5	-2.7	6.5
NC(=O)COC(=O)C12CC3CC(CC(O)(C3)C1)C2	.	-1.4	-1.1	-0.9	-2.2
O=S1(=O)CC(O)C(NCc2cccnc2)C1 (stereo not drawn)	-3.0	-1.9	65.0*	-2.5	-0.6
O=Cc1ccc2cccnc2n1	-0.3	.	3.5	1.7	-1.7
COc1cccc(/C=C2\SC(=S)N(NC(=O)c3ccncc3)C2=O)c1	-0.6	96.4*	4.2	.	4.7
CCOc1ccccc1C(=O)N1CCN=C1SCc1cccnc1	-1.8	99.4*	5.2	.	-4.2
CCn1c(=O)n(CC)c2cc(N3CCCC3)c(NC(=O)c3ccccc3C)cc21	-0.7	99.2*	2.0	-3.5	5.0
CCCN1C(=O)/C(=C/c2ccccc2OCc2ccc(C(=O)O)cc2)NC1=S	-1.3	79.0*	4.6	-6.1	-0.8
COc1ccc(-c2nc(CS(=O)(=O)CC(=O)NCCCN3CCOCC3)c(C)o2)cc1	-1.2	-1.4	-0.6	-5.5	-4.1
N#Cc1c2n(c3c(N)ncnc13)CCCCC2	-0.5	-7.1	-6.5	-4.3	32.9
Cc1cc(F)ccc1NC(=O)CCc1c(C)nn(-c2ccc(N3CCCCC3)nn2)c1C	-1.7	-4.0	-14.7	80.3*	2.7
CCc1cccc(NC(=O)C2CCCN(c3ncnc4c3nc3n4CCCCC3)C2)c1 (stereo not drawn)	-1.7	1.8	87.3*	6.6	1.2
CCOC(=O)c1c(C#N)c(SCC(=O)Nc2ccc(OC)cc2)nc2c1CN(CC)CC2	-2.5	99.3*	-0.4	-1.5	6.2
Cc1onc(C(=O)N2CCN(c3ccccc3)CC2)c1[N+](=O)[O-]	-2.3	94.9*	-7.7	1.6	4.4
